Test results: publication PMC3445631 (Bioorganic & medicinal chemistry letters, 2012)

Experiments:
mCB2 receptor = mCB2 receptor (Mus musculus, UniProt P47936); experiment: Photolabeling of mCB2; format: binding; conditions: HEK293 cell membranes expressing mCB2, photoactivated
Method in brief: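 Compound-free membranes were run in parallel as control. Incubated 30 min at 37°C, then UV-irradiated at 365 nm for 1 h on ice. Washed with 1% BSA TME, then plain TME. Followed by [3H]CP-55940 saturation binding.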

hCB2 = hCB2 (Homo sapiens, UniProt P34972); experiment: Photolabeling of hCB2; format: binding
hCB2, sequence (P34972 whole entry): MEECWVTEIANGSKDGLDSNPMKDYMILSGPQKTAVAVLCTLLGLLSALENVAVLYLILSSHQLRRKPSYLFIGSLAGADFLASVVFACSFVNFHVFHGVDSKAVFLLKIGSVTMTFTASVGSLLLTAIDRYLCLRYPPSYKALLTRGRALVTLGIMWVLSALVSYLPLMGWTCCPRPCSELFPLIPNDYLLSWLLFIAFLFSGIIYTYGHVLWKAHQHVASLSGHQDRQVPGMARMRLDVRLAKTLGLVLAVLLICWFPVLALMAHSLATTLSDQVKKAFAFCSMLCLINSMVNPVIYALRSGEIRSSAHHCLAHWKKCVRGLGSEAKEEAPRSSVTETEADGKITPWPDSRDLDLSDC

mCB2 receptor, sequence (P47936 whole entry): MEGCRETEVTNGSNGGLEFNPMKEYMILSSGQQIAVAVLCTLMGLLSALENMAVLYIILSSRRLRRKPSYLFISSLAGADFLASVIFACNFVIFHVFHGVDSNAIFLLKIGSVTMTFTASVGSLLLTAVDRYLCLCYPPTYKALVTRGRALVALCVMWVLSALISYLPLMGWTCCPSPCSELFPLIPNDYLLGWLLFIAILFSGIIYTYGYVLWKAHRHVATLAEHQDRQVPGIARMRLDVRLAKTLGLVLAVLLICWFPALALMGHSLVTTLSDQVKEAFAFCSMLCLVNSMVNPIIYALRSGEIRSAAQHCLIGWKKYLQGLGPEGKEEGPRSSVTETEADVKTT

Row | Structure (SMILES) | ability to photolabel the mCB2 receptor (mCB2 receptor) | extent of labeling of hCB2 (hCB2)
1 | CC1(C)Oc2cc(C(=O)c3c[nH]c4ccccc34)cc(O)c2[C@@H]2C[C@H](O)CC[C@H]21 [Compound 50] | failed to label mCB2 | 
2 | CC1(C)Oc2cc(C(=O)c3cccc(C(F)(F)F)c3)cc(O)c2[C@@H]2C[C@H](O)CC[C@H]21 [Compound 49] | also labeled, however, less effectively | 30%
